Screens as filed in PubChem.
The list is not random: actives were taken first. Their share in the collection is about 0.94%.
NPR2 activator: human GC-B receptor activators, primary screen, HEK293 GC-B cells, cGMP TR-FRET, EC30 CNP | Atrial natriuretic peptide receptor 2 (Homo sapiens), P20594 | 0% at EC30 CNP, 100% saturating CNP | activation, % at 10 µM | 0.11% of 370,000 active;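 active means activation at 10 µM reaching about 35% in either raw or pattern-adjusted values, limit read from the data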
Target sequence (P20594 whole entry, looked up): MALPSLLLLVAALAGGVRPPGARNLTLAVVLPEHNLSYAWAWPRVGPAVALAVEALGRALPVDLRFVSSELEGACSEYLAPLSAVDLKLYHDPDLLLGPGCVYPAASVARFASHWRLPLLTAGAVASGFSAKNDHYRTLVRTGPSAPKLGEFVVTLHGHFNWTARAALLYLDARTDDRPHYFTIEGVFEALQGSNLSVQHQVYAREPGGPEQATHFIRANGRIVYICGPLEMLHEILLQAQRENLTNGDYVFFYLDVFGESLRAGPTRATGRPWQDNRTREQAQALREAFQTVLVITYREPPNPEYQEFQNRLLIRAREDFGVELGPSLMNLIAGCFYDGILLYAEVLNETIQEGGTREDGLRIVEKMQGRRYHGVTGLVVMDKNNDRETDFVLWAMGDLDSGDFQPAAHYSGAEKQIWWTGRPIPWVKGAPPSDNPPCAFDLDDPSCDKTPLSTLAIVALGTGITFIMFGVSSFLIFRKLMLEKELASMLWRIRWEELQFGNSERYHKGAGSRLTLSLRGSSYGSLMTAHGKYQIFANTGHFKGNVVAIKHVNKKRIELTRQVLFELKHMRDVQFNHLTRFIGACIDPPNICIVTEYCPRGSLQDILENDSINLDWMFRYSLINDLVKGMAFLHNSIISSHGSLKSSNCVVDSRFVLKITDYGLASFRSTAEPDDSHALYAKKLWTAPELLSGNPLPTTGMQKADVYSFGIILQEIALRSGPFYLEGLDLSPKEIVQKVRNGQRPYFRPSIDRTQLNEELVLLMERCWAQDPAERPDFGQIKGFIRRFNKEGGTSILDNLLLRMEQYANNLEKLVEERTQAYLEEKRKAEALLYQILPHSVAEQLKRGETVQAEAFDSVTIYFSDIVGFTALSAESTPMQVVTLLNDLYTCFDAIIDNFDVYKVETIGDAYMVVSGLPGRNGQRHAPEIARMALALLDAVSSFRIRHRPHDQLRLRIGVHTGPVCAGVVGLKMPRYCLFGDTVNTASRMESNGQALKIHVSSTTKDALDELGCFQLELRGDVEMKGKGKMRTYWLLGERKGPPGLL
NPR1 activator: GC-A stimulated cGMP production enhancers – HEK293 GC-A cells, cGMP TR-FRET, EC30 ANP, primary screen; activation, % at 10 µM; 0.14% of 370,000 active; 0% at EC30 ANP, 100% saturating ANP; Atrial natriuretic peptide receptor 1 (Homo sapiens), P16066; in the data active means activation above about 40%
Arrestin-AP2 inh: inhibitors of beta-arrestin/AP2 binding, primary screen, biochemical, GPCR trafficking, flow cytometry. FITC-arrestin peptide / GST-AP2 beads; AP2 beta2 appendage carries R879A mutation. beta-arrestin 1 C-terminal peptide binding to AP2 beta2-adaptin appendage (human). inhibition, % at 10 µM. 0.31% of 340,000 active;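 active means inhibition above a set limit, near 3 SD of compounds lacking own fluorescence, cut at about 54% in these data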;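 further: plate controls were DMSO wells for no effect and 5 µM unlabelled arrestin peptide for full effect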
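test system = AP2 appendage R879A on GSH beads | buffer or medium = PBS plus Tween 20 (0.05%) and BSA (0.1%) | incubation = 12 min plus 1 h, RT | detection = bead flow cytometry, FITC channel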
GalR3 antagonist: GalR3 antagonists in HEK293 cells, primary screen, cell-based, fluorescence readout | 0.44% of 360,000 active | Galanin receptor type 3 (Homo sapiens), O60755 | inhibition, % at 3 µM | HEK293 GalR3-CNG cAMP membrane potential fluorescence; galR3 body fused to GalR1 C-terminus;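 active means inhibition above the screen-wide average plus 3 SD, cut at about 13% in these data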;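 further: forskolin and galanin both at EC90 stimulate the cells; cAMP rise reported by CNG channel membrane potential dye signal; 0% = forskolin plus galanin with DMSO and 100% = forskolin alone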
Numbers without * were called inactive; x = no result given.

SMILES | NPR2 activator | NPR1 activator | Arrestin-AP2 inh | GalR3 antagonist
O=C(CCN1CCC(c2ccccc2)C1)c1ccccc1 (centres undefined) | -2.2 | 58.5* | 10.1 | x
CC12CCC(=O)N1C(C(=O)Nc1nc(-c3ccc(F)cc3)cs1)CS2 (centres undefined) | 3.8 | 45.9* | 24.3 | -1.9
N/C(=N\OC(=O)c1ccc(Cl)cc1Cl)c1ccncc1 | -6.5 | 43.0* | 9.0 | -1.6
CC12CCC(=O)N1C(C(=O)Nc1nnc(SCc3ccccc3)s1)CS2 (centres undefined) | -3.9 | 1.1 | -1.5 | -3.9
O=C(Cn1c(=O)n2ncnc2c2c3c(sc21)CCCC3)c1ccccc1 | 4.6 | 13.7 | -1.3 | -6.1
O=C(Nc1cccc(F)c1)N1CCCCCC1 | 0.3 | 0.6 | 11.0 | -3.5
CCOC(=O)N[C@@H](Cc1cccnc1)C(=O)N1CCC[C@H]1C(=O)NCCc1ccccc1Cl | 1.3 | 0.7 | x | -3.3
CS(=O)(=O)N1CCN(c2ccccc2NC(=O)c2ccc3ccccc3c2)CC1 | -5.2 | -8.0 | 6.5 | -2.8
Brc1ccc(OCCN2CCOCC2)cc1 | 0.7 | 2.7 | -3.2 | -8.6
CCOC(=O)c1cc(-c2csc(COc3ccc(Cl)cc3)n2)on1 | -3.9 | 58.3* | -11.0 | -2.3
Cc1cc(=O)n2nc(N3CCC(C(=O)N4CCN(c5ccccc5)CC4)CC3)sc2n1 | 0.9 | -1.7 | 3.1 | -8.3
CC1(C)Cc2c(sc3c2c(=N)n(Cc2ccco2)c(=O)n3Cc2ccc(Cl)cc2)CO1 | 35.3* | 23.9 | -7.8 | -2.8
COc1ccc(C(C(=O)NC(C)(C)C)n2c(-c3ccc(=O)[nH]c3)nc3ccccc32)cc1 (centres undefined) | 45.4* | 45.3* | x | -5.5
CC(=O)NCCNc1nc2c(-c3cccc(C(F)(F)F)c3)nnn2c2ccccc12 | 4.7 | 8.5 | 12.5 | -7.6
CC1(C)CC2CC(C)(CN2S(=O)(=O)c2ccc(C(=O)Nc3ccc(Cl)c(S(=O)(=O)N4CCOCC4)c3)cc2)C1 (centres undefined) | 4.0 | 0.8 | 29.6 | -3.2
COCOCCn1cc(CN2CCS(=O)(=O)N(Cc3ccc(-c4ccc(Cl)cc4)cc3)C(C)C2=O)nn1 (centres undefined) | -3.4 | 48.9* | x | -5.8
C[C@@H]1C[C@H]2[C@@H](C)C(=O)N3[C@H](c4ccccc4)[C@H](C)C[C@H]3[C@@H](C)C(=O)N2[C@@H]1c1ccccc1 | 5.2 | 3.4 | x | x
COC(=O)[C@]12C[C@H](CC(=O)N3CCN(C(=O)C4CC4)CC3)C(=O)N(CCC3=CCCCC3)C1=C[C@H](COCc1ccccc1)O[C@@H]2C | 2.1 | 8.6 | x | -3.5
O=C(C1CCN(S(=O)(=O)c2cc(Cl)ccc2Cl)CC1)N1CCCC1 | 0.7 | 3.8 | 5.6 | -3.0
O=C(NC1CCCCC1)N(CCN1CCCC1)Cc1cc2cc3c(cc2[nH]c1=O)OCCO3 | x | x | -4.3 | x
COC(=O)C1=C(C)N(C)C(=NCc2ccccc2)NC1CCc1ccccc1 (centres undefined) | -17.0 | -23.5 | x | -4.9
CCOC(=O)c1cc(-c2csc(COc3ccccc3Cl)n2)on1 | 8.0 | 63.4* | 4.3 | -6.2
COc1cccc(CNC(=O)COC(=O)CNC(=O)c2ccc(-c3ccccc3)cc2)c1 | 7.5 | 47.5* | -7.6 | -5.1
O=C(N[C@H](C(=O)N1CCC[C@H]1C(=O)NC1CCCC1)C1CCCCC1)c1ccccn1 | 8.5 | 3.6 | x | -7.5
Cc1ccccc1-c1cccc2[nH]c3c(c12)CCN1C(=O)[C@H]2[C@H](C)ON(C)[C@H]2C[C@@H]31 | 1.7 | 0.1 | x | -9.6
SMILES | NPR2 activator | NPR1 activator | Arrestin-AP2 inh | GalR3 antagonist
CCOC(=O)C1CCCN(S(=O)(=O)c2ccc(S(=O)(=O)N(CC)CC)cc2)C1 (centres undefined) | 0.0 | 2.8 | -1.7 | 92.0*
CSc1ccccc1NC(=O)Cn1c(-c2cscn2)nc2ccccc21 | 3.8 | -5.7 | 17.9 | 1.2
CN1[C@@H](Cc2ccccc2)COc2cc(F)ccc2S1(=O)=O | -1.9 | 1.5 | x | x
COc1cc(C2C(C#N)=C(N)Oc3cc(O)ccc32)cc2c1OCO2 (centres undefined) | -0.4 | 52.5* | 31.1 | -8.1
O=C(CSCC(=O)N1CCCCC1)Nc1nc(-c2ccc(Cl)s2)cs1 | -1.6 | 43.4* | 2.7 | x
COc1ccc(COc2cc(-c3cccc(OC)c3)nc3ccc(NC(C)=O)cc23)cc1 | 67.5* | 54.3* | 4.5 | -3.1
CCc1nnc(NC(=O)c2n[nH]c(=O)c3ccccc23)s1 | -1.3 | -4.1 | 1.5 | -6.3
CC1CC1C(=O)Nc1nc(-c2ccc(Cl)s2)cs1 (centres undefined) | 4.5 | 50.5* | -0.4 | -9.9
Cc1cc(C)c2cc(CN(CCO)C(=O)NC3CCCCC3)c(=O)[nH]c2c1 | 7.8 | -4.2 | 20.5 | -2.8
Cc1ccc(C(=O)N/C(=C/c2ccco2)C(=O)NC2CCS(=O)(=O)C2)cc1 (centres undefined) | -3.6 | -2.6 | -8.2 | -0.8
O=[N+]([O-])c1cc2no[n+]([O-])c2cc1N1CCCCC1 | 20.1 | 42.3* | 36.8 | -3.1
Cn1c(N)c(C(=O)COC(=O)c2cc(C3CC3)nc3ccccc23)c(=O)n(C)c1=O | 36.2* | 5.6 | 1.0 | 5.3
O=C(N=Nc1c(O)[nH]c2c(Cl)cc(Cl)cc12)c1ccccc1O | 1.2 | -5.5 | x | -8.1
CCCn1c(N)c(C(=O)CSc2nc(C)nc3sc(C)c(C)c23)c(=O)[nH]c1=O | -0.9 | 40.7* | 12.5 | -5.7
COc1cc(/C=C2\C(=O)N(CCC#N)N=C2C)ccc1OCC(=O)Nc1ccccc1 | 46.7* | 53.1* | -1.8 | -2.7
Cc1ccc(NC(=O)Nc2cnccn2)cc1Cl | -7.8 | -7.7 | 0.9 | 2.9
COc1cc(OC)c(NC(=O)C(Sc2nc(C)cc(C)c2C#N)c2ccccc2)cc1Cl (centres undefined) | 8.5 | 7.8 | x | -5.5
COc1ccc2nc(NC(=O)c3cccc(N4C(=O)CCC4=O)c3)sc2c1 | 0.0 | 53.7* | 5.8 | -2.5
CCOc1ccc(NC(=O)c2cn(-c3ccc(OCC)cc3)c(=O)c3cc(OC)c(OC)cc23)cc1 | 28.6 | 19.1 | 6.4 | -2.1
COC(=O)c1ccc(Cn2ccc3ccc(-c4ccc5ccn(C(=O)c6ccccc6)c5c4)cc32)cc1 | 5.1 | 0.3 | x | x
CCOC(=O)CCCSc1nc(-c2ccc3c(c2)OCO3)cc(C(F)(F)F)c1C#N | 11.0 | 51.2* | 2.1 | -8.7
N#CC1=C(N)SC(N)=C(C#N)C1c1cccc(O)c1 | 1.4 | 1.0 | 7.8 | 60.5*
C#Cc1cccc(Nc2nc(NCCOC)nc3ccsc23)c1 | 37.4* | 35.2 | x | -5.7
